Compound activity: PubChem, several laboratories
Ba/F3 V617F tox: reduce viability of Ba/F3 cells dependent on JAK2V617F. inhibition, % at 5.6 µM. 220,000 compounds, 1.1% hits. Ba/F3 EpoR-JAK2V617F viability, ATP luminescence. AID 1446;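 active = inhibition above the campaign mean plus 3 SD over all tested compounds, cut at about 24% in these data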;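 note: cytokine-independent growth of Ba/F3 cells driven by EpoR plus mutant JAK2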
IEC-6 cytotox: kills IEC-6 intestinal cells in KLF5 counter-screen; IEC-6 cytotoxicity, luminescence viability; inhibition, % at 5 µM; 290,000 compounds, 0.78% hits; AID 1825; in the data active = inhibition above about 22%
APP 5UTR inh: APP translation inhibition; SH-SY5Y APP 5'UTR-luciferase reporter, luminescence; inhibition, % at 2 µM; 190,000 compounds, 0.82% hits; AID 1285;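 active = inhibition above a set limit, derived from the sample mean plus 3 SD, cut at about 45% in these data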
BaF3 tox: counter-screen for JAK2V617F inhibitors: parental Ba/F3 viability inhibitors | inhibition, % at 5.6 µM | AID 1486 | 220,000 compounds, 1.1% hits | CellTiter-Glo ATP luminescence;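 active = inhibition above a per-campaign cutoff, the mean inhibition of all tested compounds plus 3 SD, cut at about 27% in these data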
bCat nuc transl: modulators of beta-catenin nuclear translocation. HeLa beta-catenin nuclear translocation, immunofluorescence imaging. nuclear translocation activity, % at 5 µM. 190,000 compounds, 0.3% hits;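 active = nuclear translocation activity above 50% at 5 µM, with a well cell count of 50 or more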;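 note: per-cell ratio of nuclear to cytoplasmic median beta-catenin stain intensity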
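System: Human HeLa cells, endogenous beta-catenin | Compound dosing: 5 µM primary, 0.02–20 µM confirmation | Timing: 24 h compound exposure at 37°C, 5% CO2 | Measured by: Fluorescence imaging of beta-catenin antibody stain plus DAPI | Read-out basis: % activation of per-cell nuclear versus cytoplasmic median beta-catenin signal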
MT stabilize HCS: stabilizes microtubules in HeLa cells; HeLa tubulin immunostaining HCS, 24 h; share of cells brighter than vehicle mean+2SD; % tubulin-high responders, % at 10 µM; 200,000 compounds, 0.83% hits; AID 2205;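 active = plate Z-score above 3 for both tubulin-high and condensed-nucleus cell shares, with cell loss under 80%, at 10 µM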;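 note: anti alpha tubulin signal scored within the nucleus-defined area of each cell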
Of the large screens only hits and unclear results are named; the others gave an inactive call. Compounds with a hit are over-represented: about 2.2% of the library has one in this group of screens.

Cc1ccc(/C=N/NC(=S)NC(C)C)o1	APP 5UTR inh 72
Cc1ccc2c(C)nc(NC3=NCN(C(C)C)CN3)nc2c1	BaF3 tox 30.7 (no result: bCat nuc transl)
Cc1cc[n+](CCC(=O)O)c2ccccc12	none
COc1ccc(CNC(=O)N2CCN(c3ccc(F)cc3)CC2)cc1	none (no result: Ba/F3 V617F tox, APP 5UTR inh, BaF3 tox, bCat nuc transl, MT stabilize HCS)
Cc1nc(C2CCC3C4CCC5=CC(=O)CC[C@]5(C)C4CC[C@]23C)cs1 (some centres undefined)	none (no result: APP 5UTR inh, MT stabilize HCS)
COc1ccccc1NC(=O)CCn1c(=O)c2cccn2c2ccccc21	none (no result: Ba/F3 V617F tox, APP 5UTR inh, BaF3 tox, bCat nuc transl, MT stabilize HCS)
O=C(C[n+]1cccc(CNC(=O)c2ccc(OC(F)F)cc2)c1)c1ccccc1	none
COc1ccc(OCc2cc(-c3ccc(Cl)cc3)no2)cc1	none
CCOC(=O)c1sc(NC(=O)CSc2nncn2C)nc1C	none
Cc1ccc(C(c2nnnn2C2CCCC2)N2CCc3ccccc32)cc1 (centres undefined)	BaF3 tox 40
C1CCCCCC(NCCN2CCNCC2)CCCCC1	Ba/F3 V617F tox 79.8, BaF3 tox 41.8 (no result: APP 5UTR inh, MT stabilize HCS)
N#C/C(=C\c1ccc([N+](=O)[O-])o1)C(=O)Nc1ccc(F)cc1	none
O=C1NCCCC1C(=O)N1CCN(C(c2ccccc2)c2ccccc2)CC1 (centres undefined)	APP 5UTR inh 50
Cc1ccccc1NC(=O)/C=C/c1ccc([N+](=O)[O-])s1	Ba/F3 V617F tox 79.8, APP 5UTR inh 90.1, BaF3 tox 54.6
O=C(CCNC(=O)c1ccc([N+](=O)[O-])cc1)Nc1ccc(F)cc1F	none (no result: Ba/F3 V617F tox, APP 5UTR inh, BaF3 tox, bCat nuc transl, MT stabilize HCS)
CC(C)C(=O)NC(c1ccco1)c1ccc2cccnc2c1O (centres undefined)	Ba/F3 V617F tox 51, APP 5UTR inh 84, BaF3 tox 60
COc1cc(NS(=O)(=O)c2ccc(NC(=S)NC(=O)CC(C)C)cc2)nc(OC)n1	APP 5UTR inh 54.5
CC(=O)c1ccc(N2CCN(C(=S)Nc3ccc(Oc4ccccc4)cc3)CC2)cc1	none
O=C(CSc1n[nH]c(-c2ccccc2O)n1)N1CCCc2ccccc21	MT stabilize HCS 48
Cc1nc(N2CCC(C)CC2)c2oc3ccccc3c2n1	MT stabilize HCS 24.1
O=C(c1ccccn1)N(Cc1ccco1)C1(C(=O)NC2CCCC2)CCCCC1	BaF3 tox 45.4 (no result: bCat nuc transl)
N#CCc1ccc(NC(=O)/C=C/c2ccc([N+](=O)[O-])o2)cc1	Ba/F3 V617F tox 94, APP 5UTR inh 56, BaF3 tox 83
CCN1C/C(=C\c2cccc([N+](=O)[O-])c2)C(=O)/C(=C/c2cccc([N+](=O)[O-])c2)C1	APP 5UTR inh 96, MT stabilize HCS 28
O=c1cc(N2CCN(c3ccc(F)cc3)CC2)[nH]c(=O)n1C1CCCCC1	MT stabilize HCS 27.3
C#CC[N+](C)(C)CC#Cc1ccc(C)cc1	Ba/F3 V617F tox 41, BaF3 tox 37
Nc1cc(F)ccc1N1CCCCCC1	Ba/F3 V617F tox 38.9, BaF3 tox 57.2
O=S(=O)(c1ccc2ccccc2c1)N1CCN(C(=S)Nc2ccc(F)cc2)CC1	BaF3 tox 35
Cc1cc(C)n(-c2nc3c(c(=O)[nH]c(=O)n3C)n2CCc2ccccc2)n1	MT stabilize HCS 40.9
Nc1cc(Cl)ccc1N1CCCC1	Ba/F3 V617F tox 41.6, BaF3 tox 55.1
CCC(=O)NC1=C(NC(C)c2ccccc2)C(=O)c2ccccc2C1=O (centres undefined)	none (no result: bCat nuc transl)
COc1ccc(C(=O)C(/C=N/O)=N/Nc2ccc(F)cc2)cc1	none
O=[N+]([O-])c1ccc(COc2ccc(Br)cc2CN2CCOCC2)cc1	BaF3 tox 90.0
O=C(COc1cccc2ccccc12)N/N=C/c1ccccc1OCc1ccc(C(=O)O)cc1	none
COc1cc2c(C(=O)N3CCN(c4ccccc4)CC3)c(C)oc2cc1Br	MT stabilize HCS 25.6
CCOC(=O)c1oc2ccc(S(=O)(=O)n3nc(-c4ccc(Cl)cc4)cc3N)cc2c1C	MT stabilize HCS 17.1
CCCC(=O)N1CCN(c2ccc(NC(=O)c3ccc(Br)o3)cc2)CC1	none
Cc1ccc(NC(=O)c2ccccc2)cc1	none
COc1ccc(N2CCc3c(C)nc4c(OC)cccc4c32)cc1	Ba/F3 V617F tox 87, IEC-6 cytotox 70, APP 5UTR inh 86, BaF3 tox 78, bCat nuc transl 104, MT stabilize HCS 26
COc1ccc(NC(=O)c2cn(CCC#N)nc2-c2cc3ccccc3o2)cc1	APP 5UTR inh 45.6
CCN(CC)C(=S)Nc1ccc(OC)cc1	none
O=c1[nH][nH]c(=S)n1-c1ccccc1C(F)(F)F	none (no result: APP 5UTR inh, MT stabilize HCS)
O=P(O)(O)c1cc(-c2ccccc2)oc1-c1ccccc1	BaF3 tox 27.6 (no result: APP 5UTR inh, MT stabilize HCS)
COCCCNc1c2c3c(cccc3[nH]c1=O)C(=O)c1ccccc1-2	MT stabilize HCS 14.7 (no result: bCat nuc transl)
C#CC(=O)N(c1ccc(OC)cc1OC)C(C(=O)NC1CCCC1)c1cccs1 (centres undefined)	Ba/F3 V617F tox 101, IEC-6 cytotox 102, BaF3 tox 27
Fc1cc(F)cc(NC(=S)N2CCN(c3ncccn3)CC2)c1	Ba/F3 V617F tox 35.9, BaF3 tox 27.2
Cc1ccc(-n2cnc3cc(NCc4cccs4)ccc32)cc1	none
Cc1cc(C)cc(NC(=O)/C=C/c2ccc([N+](=O)[O-])s2)c1	APP 5UTR inh 52.6, BaF3 tox 50.3
CC#CCNCc1ccccc1	BaF3 tox 34.5
O=C1C2CC=CCC2C(=O)N1c1ccc(NCCc2ccc(O)cc2)c([N+](=O)[O-])c1 (centres undefined)	none
C=CCn1c(O)c(N=NC(=S)Nc2ccccc2C)c2cc(S(=O)(=O)N3CCOCC3)ccc21	none
COc1cc(CNn2cnnc2)ccc1OCC(=O)NC1CCCCC1	APP 5UTR inh 64.4 (no result: bCat nuc transl)
O=C1CC(c2ccccc2)=Nc2ccccc2N1	none (no result: bCat nuc transl)
CC12Cc3ccc4ccccc4c3C=C1C[N+](C)(C)C2 (centres undefined)	Ba/F3 V617F tox 26.8, BaF3 tox 39.8 (no result: bCat nuc transl)
CC1C/C(=C/c2ccncc2)C(=O)/C(=C/c2ccncc2)C1 (centres undefined)	APP 5UTR inh 95, MT stabilize HCS 37 (no result: bCat nuc transl)
Cc1cc2ncn(CCOc3ccccc3)c2cc1C	none
Nc1nnn(CC(=O)N/N=C/c2cccc3ccccc23)n1	APP 5UTR inh 62
COC(=O)CCC(=O)NC(=S)Nc1ccc(S(=O)(=O)Nc2cc(OC)nc(OC)n2)cc1	none (no result: bCat nuc transl)
Cc1c(C)c2ccc(OC(C)C(=O)NCCCN3CCOCC3)c(C)c2oc1=O (centres undefined)	none (no result: Ba/F3 V617F tox, APP 5UTR inh, BaF3 tox, bCat nuc transl, MT stabilize HCS)
Cc1cc(C)c(S(=O)(=O)Nc2ccc3c(c2)CCC3)c(C)c1	MT stabilize HCS 14
Cn1c(=NC(=O)CCl)sc2ccccc21	none
O=C(C1CCC1)N1CCN(c2ccc(Cl)cc2)CC1	none (no result: Ba/F3 V617F tox, APP 5UTR inh, BaF3 tox, bCat nuc transl, MT stabilize HCS)
O=C(OCc1ccccc1)N1CCCC1/C=C/CN1CCOCC1 (centres undefined)	APP 5UTR inh 63.0
Cc1ccc(O)c(C(=O)c2cnc3c(c2)c(C)nn3C)c1	none (no result: Ba/F3 V617F tox, APP 5UTR inh, BaF3 tox, bCat nuc transl, MT stabilize HCS)
CCOc1ccc2ccccc2c1C(=O)N1CCN(c2ccccc2)CC1	Ba/F3 V617F tox 46.3, IEC-6 cytotox 24.6, BaF3 tox 42.4, MT stabilize HCS 47.1
COc1cc(NC(=O)c2ccccc2F)c(OC)cc1NC(=O)CN1CCCCC1	none (no result: Ba/F3 V617F tox, APP 5UTR inh, BaF3 tox, bCat nuc transl, MT stabilize HCS)
Oc1ccc(Nc2nc(-c3ccc4ccccc4c3)cs2)cc1	Ba/F3 V617F tox 98.5, BaF3 tox 57.3 (no result: bCat nuc transl)
CN1C(C(=O)N2CCc3ccccc3C2)=CC(c2ccc(F)cc2)=NS1(=O)=O	none (no result: Ba/F3 V617F tox, APP 5UTR inh, BaF3 tox, bCat nuc transl, MT stabilize HCS)
COc1ccc2[nH]c3c(NCc4ccco4)ncnc3c2c1	MT stabilize HCS 27.0
